Source: PMC7115421 (European Journal of Medicinal Chemistry, 2009)

Columns and labels:
[1] = tested on: MDA-MB468, MDA-MB231 and MCF7 breast cancer cell lines; assay: SRB cytotoxicity assay, three breast cancer cell lines together; assay type: cell-based, human; settings: for sensitization of cell killing by PI3K-Akt inhibitors (in words): in combination with GI20 doses of PI3K-Akt inhibitors, three breast cancer cell lines
Method in brief: (§1)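 Cells plated at 5000–10,000/well and held 24 h at 37 °C, 5% CO2; time-zero wells TCA-fixed. Test compound from DMSO stock, seven concentrations (2–10-fold dilutions), 48 h; DMSO-matched medium control. Cold TCA fixation (10% final), 60 min, 4 °C; 0.4% SRB stain; Tris base solubilisation; A515–564 nm. Growth % = (Ti−Tz)/(C−Tz)×100; GI values from variable-slope sigmoidal fit; triplicates, ≥3 independent experiments.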

[2] = tested on: MDA-MB468 breast cancer cell line; assay: SRB cytotoxicity assay, MDA-MB468; assay type: cell-based; settings: Homo sapiens
Method in brief: (§2)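 Cells grown in RPMI 1640 with 10% FBS and 2 mM L-glutamine at 37 °C, 5% CO2. 5000–10,000 cells/well seeded 24 h before dosing. Seven concentrations from 2–10-fold serial dilutions; medium with matched DMSO as control. After 48 h: TCA fixation (60 min, 4 °C), 0.4% SRB, Tris solubilisation, absorbance 515–564 nm. Growth = (Ti−Tz)/(C−Tz)×100. GI50 from variable-slope sigmoidal fit; triplicates, ≥3 experiments.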

[3] = tested on: 184B5 immortalized breast cell line; assay: SRB cytotoxicity assay, 184B5 non-cancer cells; assay type: cell-based, human; settings: for killing of 184B5 non-cancer cells (in words): combined with constant amount of Akt inhibitors 7–10 (0.04, 0.4, 3.5, 0.5 μM)
[4] = tested on: MDA-MB231 breast cancer cell line; assay: SRB cytotoxicity assay, MDA-MB231; assay type: cell-based; settings: Homo sapiens
Method in brief: as §2

[5] = tested on: MCF7 breast cancer cell line; assay: SRB cytotoxicity assay, MCF7; assay type: cell-based, human
Method in brief: as §2

[6] = tested on: MDA-MB468, MDA-MB231, MCF7 and 184B5; assay: SRB cytotoxicity assay, all four cell lines together; assay type: cell-based, human; settings: for cytotoxicity (in words) on the four cell lines: PI3K-Akt inhibitor alone; for average GI20 values on the four cell lines: average over MDA-MB468, MDA-MB231, MCF7, 184B5
Method in brief: as §1

CCN(CC)CCCC(C)Nc1ccnc2cc(Cl)ccc12 (centres unmarked) [Compound 1, Chloroquine diphosphate]
GI50 ([1]; Homo sapiens, read-out: GI50 on the cancer cell lines (range)): 22.5 to 38.4 µM
IC50 ([2]; MDA-MB-468): 28.6 µM
GI50 ([2]; MDA-MB-468, 48 h): 28.6 ± 1.25 µM
IC50 ([3]; Homo sapiens, 184B5): 76.1 µM
IC50 ([4]; MDA-MB-231): 22.5 µM
GI50 ([4]; MDA-MB-231, 48 h): 22.5 ± 1.44 µM
IC50 ([5]; Homo sapiens, MCF7): 38.4 µM
GI50 ([5]; Homo sapiens, MCF7, 48 h): 38.4 ± 1.2 µM

CCCCNc1ccnc2cc(Cl)ccc12 [Compound 2, Butyl-(7-chloro-quinolin-4-yl)-amine]
sensitization of cell killing by PI3K-Akt inhibitors (in words) [1]: generally not effective sensitizers
killing of 184B5 non-cancer cells (in words) [3]: effectively killed

CCCCNc1ccnc2cc(F)ccc12 [Compound 3, Butyl-(7-fluoro-quinolin-4-yl)-amine]
sensitization of cell killing by PI3K-Akt inhibitors (in words) [1]: generally not effective sensitizers
killing of 184B5 non-cancer cells (in words) [3]: effectively killed

CN(C)CCNc1ccnc2cc(Cl)ccc12 [Compound 4, N′-(7-Chloro-quinolin-4-yl)-N,N-dimethyl-ethane-1,2-diamine]
sensitization of cell killing by PI3K-Akt inhibitors (in words) [1]: substantial enhancement of cell killing

CN(C)CCNc1ccnc2cc(F)ccc12 [Compound 5, N′-(7-Fluoro-quinolin-4-yl)-N,N-dimethyl-ethane-1,2-diamine]
sensitization of cell killing by PI3K-Akt inhibitors (in words) [1]: substantial enhancement of cell killing

COc1ccc2c(NCCN(C)C)ccnc2c1 [Compound 6, N′-(7-Methoxy-quinolin-4-yl)-N,N-dimethyl-ethane-1,2-diamine]
sensitization of cell killing by PI3K-Akt inhibitors (in words) [1]: not very effective

CC[n+]1c(C=CN(C)c2ccccc2)n(-c2ccccc2)c2ccc(-c3nc4ccccc4s3)cc21.[I-] [Compound 7, 6-Benzothiazol-2-yl-1-ethyl-2-[2-(methyl-phenyl-amino)-vinyl]-3-phenyl-3H-benzoimidazol-1-ium Iodide]
cytotoxicity (in words) on the four cell lines [6]: the most cytotoxic
average GI20 values on the four cell lines [6]: 0.04 µM

O=c1[nH]c2ccccc2n1C1CCN(Cc2ccc(-c3nc4cc5nc[nH]c5cc4nc3-c3ccccc3)cc2)CC1 [Compound 8, 1-{1-[4-(7-Phenyl-1H-imidazo[4,5-g]quinoxalin-6-yl)-benzyl]-piperidin-4-yl}-1,3-dihydro-benzoimidazol-2-one]
cell killing (in words) of MCF7 ([5]; PI3K-Akt inhibitor alone, not other cells examined): killed MCF7 cells effectively

CCN(CC)CCCCN1c2ccccc2OC2C=CC(Cl)=CC21.Cl (centres unmarked) [Compound 9, [4-(2-chloro-4a,10a-dihydro-phenoxazin-10-yl)-butyl]-diethyl-amine hydrochloride]
cytotoxicity (in words) on the four cell lines [6]: only week cytotoxicity

O=c1cc(N2CCOCC2)oc2c(-c3ccccc3)cccc12 [Compound 10, 2-Morpholin-4-yl-8-phenyl-chromen-4-one]
average GI20 values on the four cell lines [6]: 0.52 µM
